High-throughput results: PubChem BioAssay, The Scripps Research Institute Molecular Screening Center
UHRF1 MBD2 ctr: UHRF1 methyl-DNA binding inhibition; UHRF1 binding to methylated oligo, TR-FRET; inhibition, % at 4.4 µM; 370,000 tested, 0.75% active; AID 687016; in the data active = inhibition above about 21%;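 note: UHRF1 SRA domain binding a hemimethylated CpG hairpin DNA probe; 0% = median of test compound wells and 100% = reference inhibitor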
Target sequence (Q96T88 whole entry, looked up, the tested form may be a part): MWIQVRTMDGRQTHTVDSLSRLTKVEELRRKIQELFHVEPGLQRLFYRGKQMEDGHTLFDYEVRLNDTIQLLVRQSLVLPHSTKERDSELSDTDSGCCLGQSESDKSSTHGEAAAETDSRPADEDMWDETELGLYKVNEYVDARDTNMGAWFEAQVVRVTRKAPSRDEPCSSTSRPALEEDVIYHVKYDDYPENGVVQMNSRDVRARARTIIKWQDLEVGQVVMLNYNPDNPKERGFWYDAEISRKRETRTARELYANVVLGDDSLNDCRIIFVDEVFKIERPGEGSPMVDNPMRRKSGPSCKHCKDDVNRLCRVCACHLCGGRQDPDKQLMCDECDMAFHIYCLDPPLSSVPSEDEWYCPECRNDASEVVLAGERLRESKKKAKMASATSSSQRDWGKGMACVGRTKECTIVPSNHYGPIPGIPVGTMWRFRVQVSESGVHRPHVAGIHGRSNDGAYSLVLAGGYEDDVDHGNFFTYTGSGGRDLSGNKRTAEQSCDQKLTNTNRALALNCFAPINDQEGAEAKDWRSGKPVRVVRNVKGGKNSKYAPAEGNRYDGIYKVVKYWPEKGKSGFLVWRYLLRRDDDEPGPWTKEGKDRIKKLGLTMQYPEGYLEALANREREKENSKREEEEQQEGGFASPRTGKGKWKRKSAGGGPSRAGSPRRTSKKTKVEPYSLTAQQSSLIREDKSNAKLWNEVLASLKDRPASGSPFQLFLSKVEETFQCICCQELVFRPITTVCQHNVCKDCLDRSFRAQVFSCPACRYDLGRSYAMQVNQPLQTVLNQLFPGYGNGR
TDP2 absorb: blocks human TDP2 phosphodiesterase activity; O95551; recombinant TDP2, T5PNP hydrolysis, p-nitrophenol absorbance 415 nm; inhibition, % at 12.8 µM; 370,000 tested, 0.34% active; AID 720702;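 active = inhibition above the mean of all tested compounds plus 3 SD, set per campaign, cut at about 25% in these data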;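 note: 0% = DMSO with enzyme and 100% = buffer with substrate but no TDP2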
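Assay system: recombinant human TDP2 / Reagent: T5PNP substrate at 5 mM, a TopII-DNA adduct mimic / Measured by: epi absorbance from released p-nitrophenol / Evaluation: % inhibition relative to enzyme-containing and enzyme-free wells / Control set: enzyme-free and DMSO wells / Replicates: each compound tested once, singlicate / Schedule: enzyme reaction with compound for 2 h at 37 °C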
LEDGF integ inh: blocks HIV-1 LEDGF/p75-dependent DNA integration; TR-FRET IN-LEDGF/p75 DNA integration, Eu/Cy5; inhibition, % at 3.7 µM; 370,000 tested, 0.64% active;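 active = inhibition above the screen-wide mean plus 3 SD, cut at about 13% in these data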;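 note: signal is the Cy5 over europium emission ratio at 671 and 618 nm; 0% = plate median of compound wells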
MBD2 DNA inh: blocks human MBD2 binding to methylated DNA. Q9UBB5. TR-FRET, MBD2 binding to methylated oligonucleotide. inhibition, % at 4.4 µM. 370,000 tested, 0.31% active. AID 686964; in the data active = inhibition above about 13%
IN multimer act: counter-screen for LEDGF/p75 integration inhibitors: HIV-1 integrase multimerization activators; shares compounds with LEDGF integ inh; TR-FRET HIV-1 integrase multimerization, biochemical; activation, % at 7.7 µM; 2,000 tested, 17% active; AID 1053131; in the data active = activation above about 8.9%
TR-FRET interf: optically interferes with TR-FRET readout in LEDGF counter-screen | shares compounds with LEDGF integ inh | TR-FRET optical interference counterscreen, HIV-1 IN multimerization | inhibition, % at 7.7 µM | 2,000 tested, under 10 active;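 active = inhibition above the mean over all tested compounds plus 3 SD, which no compound reached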;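 note: 0% = integrase with antibodies and DMSO and 100% = antibodies without integrase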
LEDGF integ conf: LEDGF/p75-dependent HIV-1 integration inhibition, confirmation; inhibition, % at 3.7 µM; 2,000 tested, 36% active; shares compounds with LEDGF integ inh; TR-FRET LEDGF/p75-dependent HIV-1 integration, biochemical; AID 1053136; in the data active = inhibition above about 14%
* marks the source's active call; other numbers are inactive results. Rows were chosen to be rich in hits. Some 1.6% of all compounds tested hit in one or more screens of this group.

Results for O=C(C1CCCN1S(=O)(=O)c1cccs1)N1CCc2ccccc2C1 (configuration not stated) ?
UHRF1 MBD2 ctr: 3.8; TDP2 absorb: -5.6; LEDGF integ inh: 3.1; MBD2 DNA inh: 7.1

How did Clc1cccc(-c2ccc(C=Nc3ccc(N4CCOCC4)cc3)o2)c1 do in these assays?
UHRF1 MBD2 ctr: -1.7; TDP2 absorb: 12.8; LEDGF integ inh: 23.8*; MBD2 DNA inh: -1.4; IN multimer act: 8.0; TR-FRET interf: -40.3; LEDGF integ conf: 9.2

What do the screens show for `COc1ccc(N2C(=O)CCC(C(=O)NCCCN3CCC(C)CC3)C2c2ccc(OC)c(OC)c2)cc1` (configuration not stated)?
UHRF1 MBD2 ctr: -1.3; TDP2 absorb: -3.5; LEDGF integ inh: -0.7; MBD2 DNA inh: -3.1

What do the screens show for `COCCCN=Cc1c(-c2ccccc2)[nH]n(-c2nc3ccccc3s2)c1=O`?
UHRF1 MBD2 ctr: -1.7; TDP2 absorb: 7.3; LEDGF integ inh: 1.4; MBD2 DNA inh: -4.7

Results for CC(c1cc(F)ccc1O)c1c[nH]c2ccccc12 (configuration not stated) ?
UHRF1 MBD2 ctr: 0.5; TDP2 absorb: 7.3; LEDGF integ inh: 2.5; MBD2 DNA inh: 1.3

Results for CC(C(=O)Nc1cccc([N+](=O)[O-])c1)n1nnc2ccccc21 (configuration not stated) ?
UHRF1 MBD2 ctr: -4.2; TDP2 absorb: 2.3; LEDGF integ inh: 81.5*; MBD2 DNA inh: 0.8; IN multimer act: -1.5; TR-FRET interf: 5.6; LEDGF integ conf: -12.3

How did COc1ccc(/C=C/C(=O)N2CCCc3ccccc32)cc1 do in these assays?
UHRF1 MBD2 ctr: -1.5; TDP2 absorb: -1.8; LEDGF integ inh: 21.1*; MBD2 DNA inh: 0.0; IN multimer act: 9.5*; TR-FRET interf: -34.1; LEDGF integ conf: 19.1*

What do the screens show for `Cn1cccc1/C=C1\CCC/C(=C\c2cccn2C)C1=O`?
UHRF1 MBD2 ctr: -0.3; TDP2 absorb: 3.0; LEDGF integ inh: 18.7*; MBD2 DNA inh: -3.5; IN multimer act: 1.3; TR-FRET interf: -6.4; LEDGF integ conf: -3.8

How did CCOC(=O)N1CCN(C(=O)c2ccc3nc4ccc(Cl)cc4c(=O)n3c2)CC1 do in these assays?
UHRF1 MBD2 ctr: 1.2; TDP2 absorb: -23.4; LEDGF integ inh: 17.6*; MBD2 DNA inh: -4.3; IN multimer act: 0.6; TR-FRET interf: -3.2; LEDGF integ conf: 0.4

Results for COc1ccc2nc(N3C(=O)C(O)=C(C(=O)c4ccco4)C3c3ccc(C)o3)sc2c1 (configuration not stated) ?
UHRF1 MBD2 ctr: -0.1; TDP2 absorb: -9.4; LEDGF integ inh: 13.8*; MBD2 DNA inh: -3.0; IN multimer act: 2.3; TR-FRET interf: -11.6; LEDGF integ conf: 8.5

Results for COc1ccc(C(=O)OCC(=O)NC2CCCCCCC2)cc1OC ?
UHRF1 MBD2 ctr: 2.2; TDP2 absorb: -0.5; LEDGF integ inh: 27.2*; MBD2 DNA inh: 1.4; IN multimer act: 1.0; TR-FRET interf: -4.8; LEDGF integ conf: 2.0

Results for CCCC/C=C1/C(c2ccccc2)N(Cc2ccc(OC)cc2OC)C2=NC(c3ccccc3)CC(=O)N21 (configuration not stated) ?
UHRF1 MBD2 ctr: 1.4; TDP2 absorb: 14.4; LEDGF integ inh: -3.9; MBD2 DNA inh: 3.4

What do the screens show for `NS(=O)(=O)c1ccc(CCNC(=O)c2ccc(Cl)nc2)cc1`?
UHRF1 MBD2 ctr: 0.8; TDP2 absorb: -7.9; LEDGF integ inh: 15.9*; MBD2 DNA inh: 1.2; IN multimer act: -0.4; TR-FRET interf: 2.1; LEDGF integ conf: -7.9

What do the screens show for `Cc1ccc(-n2c(SCC(=O)Nc3ccc(OCc4ccccc4)cc3)nnc2-c2cnccn2)cc1`?
UHRF1 MBD2 ctr: 1.3; TDP2 absorb: -20.1; LEDGF integ inh: 3.6; MBD2 DNA inh: 1.3

What do the screens show for `COc1ccc(-n2c(N)c(C(=O)NCC3CCCO3)c3nc4ccccc4nc32)c(OC)c1` (configuration not stated)?
UHRF1 MBD2 ctr: 11.4; TDP2 absorb: 73.5*; LEDGF integ inh: 19.2*; MBD2 DNA inh: 3.8; IN multimer act: 0.3; TR-FRET interf: -1.7; LEDGF integ conf: -0.7

What do the screens show for `CCOc1ccc(-n2c(SCC(=O)Nc3ccc4cn[nH]c4c3)nnc2-c2ccc(C(C)(C)C)cc2)cc1`?
UHRF1 MBD2 ctr: 0.3; TDP2 absorb: 3.8; LEDGF integ inh: -1.4; MBD2 DNA inh: -0.8

How did CCOC(=O)CCCCC(=O)c1[nH]c(=O)[nH]c1CSc1nnc2c3ccccc3n(C(C)C)c2n1 do in these assays?
UHRF1 MBD2 ctr: 1.9; TDP2 absorb: 3.6; LEDGF integ inh: 27.6*; MBD2 DNA inh: -6.5; IN multimer act: 0.3; TR-FRET interf: -1.6; LEDGF integ conf: 11.4

How did C=CCN=C1NC(c2ccc(F)cc2)C(C(=O)OC)=C(C)N1C (configuration not stated) do in these assays?
UHRF1 MBD2 ctr: 2.5; TDP2 absorb: 10.0; LEDGF integ inh: 5.2; MBD2 DNA inh: 0.8

What do the screens show for `O=C1CC(N2CCOCC2)=NC(=O)N1c1ccc(Br)cc1`?
UHRF1 MBD2 ctr: 1.1; TDP2 absorb: 1.3; LEDGF integ inh: 0.2; MBD2 DNA inh: 2.5

How did COC(=O)C1=C(C)N(Cc2ccccc2C(F)(F)F)C(=NCc2ccc(OC)cc2)NC1c1cccc(Cl)c1 (configuration not stated) do in these assays?
UHRF1 MBD2 ctr: 1.5; TDP2 absorb: -3.6; LEDGF integ inh: -1.1; MBD2 DNA inh: 5.5

Results for Cc1ccc([N+](=O)[O-])cc1NC(=O)Cc1ccc(F)cc1 ?
UHRF1 MBD2 ctr: -1.9; TDP2 absorb: 18.9; LEDGF integ inh: -0.4; MBD2 DNA inh: -7.0

Results for O=C(c1ccccc1)N1CCN(Cc2ccccc2)CC1 ?
UHRF1 MBD2 ctr: 3.6; TDP2 absorb: 12.1; LEDGF integ inh: 4.4; MBD2 DNA inh: 1.3

Results for CCc1nc2ccc(C(=O)NCc3cccs3)cn2c1N(CCC(C)C)CCN(C)C ?
UHRF1 MBD2 ctr: -2.6; TDP2 absorb: -0.7; LEDGF integ inh: 13.9*; MBD2 DNA inh: -2.0; IN multimer act: 0.1; TR-FRET interf: -0.4; LEDGF integ conf: 5.8

How did O=C(O)/C(=C\c1ccco1)NC(=O)c1cccc2ccccc12 do in these assays?
UHRF1 MBD2 ctr: 21.5*; TDP2 absorb: 4.4; LEDGF integ inh: 29.3*; MBD2 DNA inh: 12.7; IN multimer act: 3.3; TR-FRET interf: -16.7; LEDGF integ conf: 7.2

How did O=C(C1=C(O)C(=O)N(CCCN2CCOCC2)C1c1ccc(Cl)cc1)c1cc2ccccc2o1 (configuration not stated) do in these assays?
UHRF1 MBD2 ctr: 0.5; TDP2 absorb: -6.3; LEDGF integ inh: 4.9; MBD2 DNA inh: 3.1

What do the screens show for `Cc1ccc(NC(=O)CN2C(=O)CCSc3ccccc32)cc1C`?
UHRF1 MBD2 ctr: -0.1; TDP2 absorb: 0.2; LEDGF integ inh: -2.8; MBD2 DNA inh: -0.1
